Screening data (PubChem BioAssay)
ARFGAP1 inh: inhibitors of rat ARFGAP1 GAP activity, primary screen, biochemical, fluorescence polarization, GDP tracer; inhibition, % at 16.5 µM; Arfgap1-stimulated ARF1 GTP hydrolysis, GDP FP detection; 360,000 tested, 0.26% active; ADP-ribosylation factor GTPase-activating protein 1 (Rattus norvegicus), Q62848;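 active = inhibition above a per-plate limit, mean inhibition of low control wells plus 3 SD, cut at about 25% in these data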;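 also: 0% = DMSO wells with enzyme and 100% = wells lacking Arfgap1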
Target sequence (Q62848 1-136 limits assumed): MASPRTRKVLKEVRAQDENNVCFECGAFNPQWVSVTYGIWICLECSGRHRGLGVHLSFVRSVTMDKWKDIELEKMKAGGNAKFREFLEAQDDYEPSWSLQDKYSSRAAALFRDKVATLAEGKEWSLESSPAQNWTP
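Repeats: one replicate per compound; assay system: rat Arfgap1 catalytic domain, aa 1-136; times: enzyme reaction 120 min at 25 °C after 20 min preincubation; detection: FP of antibody-bound GDP Alexa 633 tracer, ex 620/em 688 nm; benchmarks: high control wells lacking Arfgap1, low control full reaction with DMSO; reagent: human ARF1(Δ1-17)-GTP substrate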
Calb FLC: C. albicans growth inhibition with fluconazole, primary screen, CaCi-2 strain, Alamar Blue fluorescence. C. albicans CaCi-2 + fluconazole, 48 h. growth inhibition, % (no concentration beside the values). 300,000 tested, 0.57% active;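 active = growth inhibition above about 58% in most replicates, limit read from the data, passing the limit was not always enough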;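 also: all wells also contain fluconazole at 8 µg/ml as a sub-toxic cotreatment; 0% = median of DMSO wells and 100% = median of geldanamycin control wells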
VIM-2 inhibitor: VIM-2 metallo-beta-lactamase inhibitors, primary screen, biochemical, epi-absorbance readout, Pseudomonas aeruginosa enzyme | purified VIM-2, nitrocefin hydrolysis, epi-absorbance fluorescence | inhibition, % at 5.6 µM | 290,000 tested, 0.89% active | AID 1527, 2009;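 active = inhibition above the mean of all tested compounds plus 3 SD, cutoff set per screening run, cut at about 7.5% in these data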;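 also: red hydrolysis product quenches plate fluorescence so inhibitors raise well fluorescence; 0% = enzyme with DMSO and 100% = DMSO without enzyme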
ASAP1 GAP inh: inhibitors of human ASAP1 ArfGAP activity, primary screen, biochemical, fluorescence polarization | Arf-GAP with SH3 domain, ANK repeat and PH domain-containing protein 1 (Homo sapiens), … | ASAP1-stimulated ARF1 GTP hydrolysis, GDP FP detection | inhibition, % at 16.5 µM | 360,000 tested, 0.19% active | AID 624377, 2012; in the data active = inhibition above about 25%;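 also: 0% = vehicle with enzyme and substrate and 100% = no enzyme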
IMP-1 inh: IMP-1 metallo-beta-lactamase inhibitors, primary screen, biochemical, epi-absorbance readout, Pseudomonas aeruginosa enzyme; AID 1556, 2009; 290,000 tested, 0.45% active; purified IMP-1, nitrocefin hydrolysis, epi-absorbance fluorescence; inhibition, % at 5.6 µM; metallo-beta-lactamase IMP-1 (Pseudomonas aeruginosa);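 active = inhibition above the mean plus 3 SD of all compounds in the same screening run, cut at about 4.5% in these data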;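 also: 0% = IMP-1 with DMSO and 100% = DMSO wells lacking enzyme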
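Assay system: purified IMP-1; Quantity: IMP-1 0.2 nM before substrate addition; Medium: HEPES buffer pH 7.1 with ZnSO4 and Brij 35; Incubation: 15 min enzyme–compound preincubation, then 25 min nitrocefin reaction, 25 °C; Signal: fluorescence quenching readout, ex 480/em 530 nm; Controls: DMSO with and without IMP-1; Repeats: singlicate testing.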
PHOSPHO1 inh: PubChem AID 1565 | inhibition, % at 13.3 µM | 290,000 tested, 1.1% active | Phosphoethanolamine/phosphocholine phosphatase (Homo sapiens), Q8TCT1 | recombinant PHOSPHO1, absorbance phosphatase assay; in the data active = inhibition above about 60%
Target sequence (Q8TCT1 whole entry, looked up): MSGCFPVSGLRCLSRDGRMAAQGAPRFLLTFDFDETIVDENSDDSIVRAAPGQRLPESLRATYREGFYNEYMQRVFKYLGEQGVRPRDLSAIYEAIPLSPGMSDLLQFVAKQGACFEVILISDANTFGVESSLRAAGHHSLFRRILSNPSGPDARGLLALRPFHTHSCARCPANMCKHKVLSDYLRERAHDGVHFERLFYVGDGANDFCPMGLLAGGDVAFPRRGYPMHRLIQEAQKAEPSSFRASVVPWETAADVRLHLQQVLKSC
* marks the source's active call; other numbers are inactive results; ? = inconclusive; . = no result given. Sampled rows, rich in hits. Any-hit rate of the full collection: about 2.6%.

SMILES	ARFGAP1 inh	Calb FLC	VIM-2 inhibitor	ASAP1 GAP inh	IMP-1 inh	PHOSPHO1 inh
O=C(CC[C@H]1O[C@@H](n2ccc(=O)[nH]c2=O)[C@H](O)[C@@H]1O)N[C@@H](Cc1ccccc1)C(=O)NCC1CCCCC1	-4	.	.	0	.	.
COc1cccc(CNC(=O)[C@H]2CCCN2C(=O)[C@H]2CCCN2C(=O)c2ccc(OC(F)(F)F)cc2)c1	-1	.	.	2	.	.
Cc1cc(C)c(NS(=O)(=O)c2ccc(NC(=O)c3cccs3)cc2)c(C)c1	9	-5	-2	9	-1	8
COc1ccc(Cn2c(-c3ccc(OC)cc3)n[nH]c2=S)cc1	11	13	11*	-1	-3	.
Cc1sc2c(=O)n3c(nc2c1C(=O)NC1CCCCC1)CCCCC3	-9	21	-1	-1	-1	14
CCCCC(=O)NC(=S)Nc1ccccc1C(=O)Nc1ccccc1	-6	22	0	-7	13*	24
O=c1c2ccccc2nnn1CSc1nnc(-c2cccs2)n1Cc1ccccc1	-2	11	-2	-17	-4	-36
CCOC(=O)CCc1c(C)c2ccc(OCC(=O)N3CCOCC3)c(C)c2oc1=O	14	-9	-3	4	-2	62*
COc1ccc(-c2csc(C(C)(O)c3cccnc3)n2)cc1 (stereo unspecified)	10	.	.	-11	.	.
COc1ccccc1CCn1cnc(-c2cccc(Cl)c2)c1CC(C)C	5	.	.	10	.	.
CC(=O)N1CCC(=NNc2nc3ccccc3s2)CC1	0	99*	-4	2	-3	40
CCCNC(=O)c1ccc2c(=O)c(O)c(-c3ccc(Cl)c([N+](=O)[O-])c3)[nH]c2c1	12	114*	.	5	.	31
COc1ccc(-c2nnc3ccc(SC)nn23)cc1	-12	-15	8.2*	-4	-4	-4
CC1(C(=O)NS(=O)(=O)c2ccccc2OC(F)(F)F)CCN1C(=O)Cc1ccccc1 (stereo unspecified)	-3	.	.	-7	.	.
Cc1cccc(NC(=O)CC(=O)Nc2cccc(C)c2)c1	2	-26	-2	8	-2	31
C[C@@H]1CN([C@@H](C)CO)C(=O)CCCn2nncc2CO[C@H]1CN(C)C(=O)Nc1ccc(N2CCN(C)CC2)cc1	7	.	.	15	.	.
Cc1n[nH]c(C)c1CCNCc1ccc(OCC(O)CN2CCCCC2)cc1 (stereo unspecified)	-1	71*	-3	-2	-3	35
COc1ccc(CN2C(=O)CN(S(C)(=O)=O)CC2(C)C(=O)Nc2ccc3c(c2)OCCO3)cc1OC (stereo unspecified)	-1	.	.	-4	.	.
S=c1[nH]nc(Nc2cccc(Cl)c2)s1	-8	-1	-1	-7	0	80*
O=C(O)C1C2C=CC(C2)C1C(=O)NCc1ccc(Cl)cc1Cl (stereo unspecified)	-2	0	-1	8	7.6*	24
c1ccc(-c2cn(-c3ccccc3)c3[n+]2CCCS3)cc1	4	-12	-1	2	-3	24
Cc1cccc(C)c1OCC(=O)OC/C(O)=C(\C#N)c1nc2ccccc2[nH]1	1	6	4	-1	-2	3
N#Cc1c(-c2ccccc2Cl)cc(C2CC2)nc1N	-15	.	-2	7	-3	84*
CC(O)(c1ccc(F)c(F)c1)c1nc(-c2cc(F)cc(F)c2)cs1 (stereo unspecified)	4	.	.	-5	.	.
CCCN=C(N)/C(C(=O)OCC)=C(\O)c1ccc(OC)cc1	9	-5	-2	0	-5	32
SMILES	ARFGAP1 inh	Calb FLC	VIM-2 inhibitor	ASAP1 GAP inh	IMP-1 inh	PHOSPHO1 inh
COC(=O)CSc1nnc(-c2ccco2)n1-c1ccc(C)cc1	8	0	0	10	6.0*	-19
COc1ccc(-c2cc(-c3cc(F)ccc3O)[nH]n2)cc1OC	4	?	-3	20	5.2*	25
COC(=O)c1ccc2nc(-c3ccco3)c(Cc3ccccc3OC)n2c1	2	.	.	-6	.	.
COc1cccc(-c2cc(C(F)(F)F)nc(N3CCOCC3)n2)c1	12	1	-5	8	-4	46
Cc1ccc(C(=O)n2c(=S)nc3ccccn32)cc1	.	-2	-4	.	-2	20
Cc1cc(Cl)ccc1OCC(=O)NCCCn1ccnc1	-5	0	-8	-20	-2	23
N#CC(c1nc2ccccc2nc1N1CCCC1)S(=O)(=O)c1ccccc1 (stereo unspecified)	3	?	-3	2	-1	33
CCOc1ccc2nc(SCC(=O)c3ccc(Cl)s3)sc2c1	6	20	-5	15	-4	62*
Cn1ccnc1SCC(=O)Nc1cccc2ccccc12	1	-6	0	4	-4	-29
O=S1(=O)N[C@@H](Cc2ccccc2)COc2cc(N3CCOCC3)ccc21	-7	.	.	2	.	.
COC(=O)C1=C(C)N(CC(C)C)C(=S)NC1c1cccc(F)c1 (stereo unspecified)	-6	.	.	-9	.	.
COC(=O)C1=C(C)N(C)C(=NCC2CC2)NC1c1ccc(F)cc1 (stereo unspecified)	9	.	.	-7	.	.
C[N+]1(CCCCCCC(=O)/C=N/O)CCCCCC1	-16	-4	-1	-13	-6	82*
S=C(c1ccccc1)N1CCN(c2ccccc2)CC1	1	.	.	-5	.	.
CCOC(=O)Cn1nc(-c2ccccc2)c2ccccc2c1=O	5	3	1	-2	5.2*	-11
c1ccc(-c2nn3c(Cn4nnc5ccccc54)nnc3s2)cc1	10	-11	-4	0	-5	69*
C=CCNc1cccc2c1S(=O)(=O)N[C@@H](C)CO2	5	.	.	7	.	.
COc1ccc(N(C)S(=O)(=O)c2ccc3c(c2)NC(=O)CC(=O)N3)c(OC)c1	6	-12	-6	-10	-3	70*
CC1=Nc2ccc(C)c3nc(C)cc(c23)N1c1ccc(C)cc1	-4	2	2	-4	-2	.
CC(C)OCCCn1c(=S)[nH]c2cc3c(cc2c1=O)OCO3	-8	8	-4	-18	-2	88*
O=S(=O)(c1ccc(Cl)cc1)N1CCN(Cc2ccc(O)c3ncccc23)CC1	3	95*	-3	-8	-2	-161
Nc1cc(C(=O)O)ccc1Sc1ccccc1C(=O)O	11	-14	-2	4	-2	63*
